PubChem BioAssay AID1267 (The Scripps Research Institute Molecular Screening Center, 2008)
Out of some 1,200 compounds screened, about 770 (64%) were called active. The set was probably picked from earlier hits. A selection follows. Unmarked numbers belong to inactive results.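 The calls were made as follows: active = percent activation of the STAT3 luciferase reporter above a set limit taken from the earlier primary screen (cut at about 130% in these data); inactive = the rest.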

Test: enhancers of IL-6 STAT3 signaling – U3A cells, luciferase, luminescence, confirmation (AID 1267);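 also: 0% = background signal of medium plus substrate and 100% = median of IL-6 with DMSO wells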
Conditions: U3A STAT3-luciferase reporter, IL-6 potentiation, at 5.7 µM, active compounds read high
Outline: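 System: STAT1-null U3A cells carrying STAT3-luciferase reporter; Read-out: % potentiation versus median IL-6 plus DMSO wells, background-subtracted; Times: 1 h pretreatment, 6 h IL-6, 37 °C; Also added: IL-6 stimulus at 33 ng/mL final; Measured by: luminescence.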

SMILES	potentiation (% of control)
CCC/C(=N\O)c1c[nH]c2ccccc12	143% (active)
COc1cc(-n2c(=S)[nH]c3ccc(C)cc3c2=O)c(Cl)cc1Cl	129%
